Measurements reported in ChEMBL document CHEMBL4196164, “Tariquidar-Related Chalcones and Ketones as ABCG2 Modulators” (ACS Med Chem Lett, 2018).

Assays:
ABCC1 = ABCC1 (Homo sapiens, UniProt P33527); test: Inhibition of human ABCC1 expressed in MDCK2 cells at 10 uM after 60 mins by calcein-AM dye based fluorescence assay relative to 30 uM reversan; format: cell-based; conditions: MDCK2 cells that express human ABCC1, probe calcein-AM
ABCG2 = target: T1, ABCG2 (Homo sapiens, UniProt Q9UNQ0); test: Inhibition of ABCG2 in human MCF7/Topo cells at 100 uM after 2 hrs by Hoechst 33342 staining based fluorescence assay relative to 10 uM FTC; format: cell-based; conditions: probe Hoechst 33342, read-out: Imax
T1 sequence (Q9UNQ0 whole entry): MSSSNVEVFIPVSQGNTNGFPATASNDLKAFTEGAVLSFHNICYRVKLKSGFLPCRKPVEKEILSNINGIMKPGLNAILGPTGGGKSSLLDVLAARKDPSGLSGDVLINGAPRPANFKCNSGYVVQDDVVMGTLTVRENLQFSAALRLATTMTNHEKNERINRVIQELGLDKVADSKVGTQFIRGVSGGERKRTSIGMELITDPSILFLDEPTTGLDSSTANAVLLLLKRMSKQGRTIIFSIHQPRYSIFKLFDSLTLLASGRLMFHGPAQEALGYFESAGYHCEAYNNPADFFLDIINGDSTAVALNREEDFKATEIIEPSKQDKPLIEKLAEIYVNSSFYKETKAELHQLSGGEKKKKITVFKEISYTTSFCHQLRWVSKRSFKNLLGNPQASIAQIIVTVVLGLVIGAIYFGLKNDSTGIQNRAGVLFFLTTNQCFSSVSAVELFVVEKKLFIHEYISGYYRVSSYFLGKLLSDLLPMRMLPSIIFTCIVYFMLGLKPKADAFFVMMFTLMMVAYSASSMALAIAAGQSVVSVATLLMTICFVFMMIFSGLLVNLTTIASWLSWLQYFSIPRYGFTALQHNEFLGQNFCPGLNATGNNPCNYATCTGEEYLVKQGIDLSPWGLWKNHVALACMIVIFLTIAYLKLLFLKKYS
Method in brief: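 Hoechst 33342 microplate assay in ABCG2-overexpressing MCF-7/Topo cells; maximal inhibitory effect taken as inhibition at the highest concentration (100 μM) of compound, expressed relative to the inhibition from 10 μM FTC set as 100%.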

[1] = Stability of the compound in DMEM measured over 24 hrs by HPLC analysis; format: physicochemical
Method in brief: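 Compounds incubated in assay medium (DMEM with 10% fetal calf serum) at 37 °C; aliquots analysed by HPLC over 24 h for cleavage or degradation products.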

ABCB1 = ABCB1 (Homo sapiens, UniProt P08183); test: Inhibition of ABCB1 in human KBV1 cells at 10 uM measured after 10 mins by calcein-AM dye based fluorescence assay relative to 10 uM tariquidar; format: cell-based; conditions: probe calcein-AM
Sequence of ABCB1 (P08183 whole entry): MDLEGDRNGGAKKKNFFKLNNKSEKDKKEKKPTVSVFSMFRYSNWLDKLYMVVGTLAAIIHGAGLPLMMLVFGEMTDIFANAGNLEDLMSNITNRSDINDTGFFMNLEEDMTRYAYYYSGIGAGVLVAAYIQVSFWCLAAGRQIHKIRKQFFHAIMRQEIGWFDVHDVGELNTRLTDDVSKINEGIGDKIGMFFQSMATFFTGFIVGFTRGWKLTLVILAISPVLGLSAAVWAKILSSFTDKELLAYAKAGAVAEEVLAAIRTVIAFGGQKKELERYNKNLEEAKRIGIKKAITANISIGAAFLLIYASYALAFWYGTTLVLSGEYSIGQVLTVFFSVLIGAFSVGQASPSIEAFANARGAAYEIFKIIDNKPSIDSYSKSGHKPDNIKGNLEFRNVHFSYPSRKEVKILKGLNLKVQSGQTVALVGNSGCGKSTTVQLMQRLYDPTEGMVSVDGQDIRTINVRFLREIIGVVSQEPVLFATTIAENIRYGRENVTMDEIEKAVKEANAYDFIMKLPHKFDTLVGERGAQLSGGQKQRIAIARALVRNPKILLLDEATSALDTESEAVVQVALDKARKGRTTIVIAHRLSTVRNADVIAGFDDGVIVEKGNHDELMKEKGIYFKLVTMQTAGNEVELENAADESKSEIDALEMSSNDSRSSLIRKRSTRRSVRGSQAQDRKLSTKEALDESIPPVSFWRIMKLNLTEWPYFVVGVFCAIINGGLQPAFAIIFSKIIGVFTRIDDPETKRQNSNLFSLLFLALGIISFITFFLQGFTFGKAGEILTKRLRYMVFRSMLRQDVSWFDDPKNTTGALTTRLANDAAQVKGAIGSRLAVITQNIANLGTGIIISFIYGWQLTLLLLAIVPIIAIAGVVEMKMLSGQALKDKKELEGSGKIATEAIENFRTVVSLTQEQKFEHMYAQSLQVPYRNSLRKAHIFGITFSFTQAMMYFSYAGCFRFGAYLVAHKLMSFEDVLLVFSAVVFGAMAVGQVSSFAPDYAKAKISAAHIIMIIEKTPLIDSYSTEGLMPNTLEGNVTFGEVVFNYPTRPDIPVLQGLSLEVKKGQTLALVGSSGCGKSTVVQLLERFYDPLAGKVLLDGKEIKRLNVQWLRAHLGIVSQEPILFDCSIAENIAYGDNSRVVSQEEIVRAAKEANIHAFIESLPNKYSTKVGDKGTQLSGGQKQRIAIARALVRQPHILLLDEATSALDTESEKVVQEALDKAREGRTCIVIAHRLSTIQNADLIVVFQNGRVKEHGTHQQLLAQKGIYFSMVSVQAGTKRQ

[2] = target: T2, Broad substrate specificity ATP-binding cassette transporter ABCG2 (Homo sapiens, UniProt Q9UNQ0); test: Inhibition of ABCG2 in human MCF7/Topo cells after 2 hrs by Hoechst 33342 staining based fluorescence assay; format: cell-based
T2 sequence (Q9UNQ0 whole entry): T1 sequence (Q9UNQ0 whole entry)
Method in brief: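 ABCG2-overexpressing MCF-7/Topo cells, Hoechst 33342 accumulation in microplate format; inhibition expressed relative to 10 μM FTC (100%). Relative IC50 taken as the midpoint between lower and upper plateaus of each compound's own concentration–response curve, from four-parameter fit; mean ± SEM of three independent experiments in triplicate.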

[3] = Cytotoxicity against human MCF7/Topo cells at 0.1 to 10 uM measured up to 120 hrs by crystal violet staining based assay; format: cell-based
Method in brief: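 Kinetic chemosensitivity assay on proliferating ABCG2-overexpressing MCF-7/Topo cells under long-term exposure at 100 nM, 1, 3 and 10 μM; 100 nM vinblastine as positive control, DMSO vehicle as negative control; growth curves followed over time.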

[4] = target: T2, Broad substrate specificity ATP-binding cassette transporter ABCG2; test: Inhibition of ABCG2 (unknown origin) expressed in MDCK2 cells incubated for 30 mins measured at 60 secs interval for 120 mins by Hoechst 33342 staining based fluorescence assay; format: cell-based
[5] = target: T2, Broad substrate specificity ATP-binding cassette transporter ABCG2; test: Inhibition of ABCG2 (unknown origin) expressed in HEK293 cells assessed as reduction in mitoxantrone efflux measured after 30 mins by fluorescence assay; format: cell-based

Sequence of ABCC1 (P33527 whole entry): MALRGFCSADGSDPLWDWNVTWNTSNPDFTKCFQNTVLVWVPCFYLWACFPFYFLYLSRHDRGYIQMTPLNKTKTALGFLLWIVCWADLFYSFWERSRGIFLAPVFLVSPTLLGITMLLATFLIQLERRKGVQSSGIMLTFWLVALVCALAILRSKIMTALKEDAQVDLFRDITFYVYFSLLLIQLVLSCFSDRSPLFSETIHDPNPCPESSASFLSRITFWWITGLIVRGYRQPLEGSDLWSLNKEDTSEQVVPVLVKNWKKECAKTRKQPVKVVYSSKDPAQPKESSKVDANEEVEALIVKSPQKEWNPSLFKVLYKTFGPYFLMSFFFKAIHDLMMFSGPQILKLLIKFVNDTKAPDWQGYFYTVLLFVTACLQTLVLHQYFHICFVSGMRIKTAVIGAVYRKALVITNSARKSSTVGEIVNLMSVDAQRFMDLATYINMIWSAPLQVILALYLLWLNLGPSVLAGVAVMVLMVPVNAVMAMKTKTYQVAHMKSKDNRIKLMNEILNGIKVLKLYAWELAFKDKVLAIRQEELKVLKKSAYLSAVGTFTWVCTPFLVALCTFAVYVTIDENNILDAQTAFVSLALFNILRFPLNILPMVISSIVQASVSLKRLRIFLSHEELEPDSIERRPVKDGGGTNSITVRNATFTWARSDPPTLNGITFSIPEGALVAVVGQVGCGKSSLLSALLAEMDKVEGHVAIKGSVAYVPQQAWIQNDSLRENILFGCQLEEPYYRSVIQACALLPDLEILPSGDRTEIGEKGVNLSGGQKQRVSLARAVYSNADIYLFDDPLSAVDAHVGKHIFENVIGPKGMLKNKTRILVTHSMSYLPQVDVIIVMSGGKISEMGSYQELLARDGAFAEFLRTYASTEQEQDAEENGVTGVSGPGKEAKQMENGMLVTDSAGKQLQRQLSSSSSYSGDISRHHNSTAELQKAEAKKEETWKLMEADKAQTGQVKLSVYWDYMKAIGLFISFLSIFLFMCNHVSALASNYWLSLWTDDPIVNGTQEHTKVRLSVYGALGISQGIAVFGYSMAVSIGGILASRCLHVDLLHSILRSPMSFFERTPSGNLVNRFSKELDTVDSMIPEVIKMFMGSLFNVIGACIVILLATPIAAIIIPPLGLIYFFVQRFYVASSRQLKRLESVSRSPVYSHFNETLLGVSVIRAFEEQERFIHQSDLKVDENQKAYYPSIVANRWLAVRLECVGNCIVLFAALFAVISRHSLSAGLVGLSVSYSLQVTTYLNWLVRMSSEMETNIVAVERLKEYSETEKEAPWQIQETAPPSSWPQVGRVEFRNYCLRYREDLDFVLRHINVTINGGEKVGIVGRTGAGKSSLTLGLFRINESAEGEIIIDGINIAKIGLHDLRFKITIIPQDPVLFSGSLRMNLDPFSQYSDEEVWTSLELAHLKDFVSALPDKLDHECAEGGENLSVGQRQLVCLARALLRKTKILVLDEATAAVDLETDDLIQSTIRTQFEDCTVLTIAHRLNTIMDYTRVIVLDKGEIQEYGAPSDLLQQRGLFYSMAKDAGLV

| SMILES | inhibition at 1 h, 10 µM (ABCC1) [%] | Emax at 2 h, 100 µM (ABCG2) [%] | Stability [1] | inhibition at 10 min, 10 µM (ABCB1) [%] | IC50 [2] [nM] | Activity [3] | IC50 [4] [nM] | IC50 [5] [nM] |
| --- | --- | --- | --- | --- | --- | --- | --- | --- |
| COCCOCCOCCOc1cc2c(cc1OC)CCN(CCOc1ccc(/C=C/C(=O)c3cccc(NC(=O)c4ccc5ccccc5n4)c3)cc1)C2 | < 25 | 81 | Stable | < 25 | 2830 |  |  |  |
| COCCOCCOCCOc1cc2c(cc1OC)CCN(CCOc1ccc(/C=C/C(=O)c3ccc(C)c(NC(=O)c4ccc5ccccc5n4)c3)cc1)C2 | < 25 | 111 | Stable | < 25 | 2720 |  |  |  |
| COCCOc1cc2c(cc1OC)CCN(CC(=O)c1ccc(C)c(NC(=O)c3ccc4ccccc4n3)c1)C2 | < 25 | 79 | Stable | < 25 | 23200 |  |  |  |
| COc1cc2c(cc1OC)CN(CCOc1ccc(/C=C/C(=O)c3cccc(NC(=O)c4ccc5ccccc5n4)c3)cc1)CC2 | < 25 | 79 | Stable | < 25 | 4080 |  |  |  |
| COCCOc1cc2c(cc1OC)CCN(CCOc1ccc(/C=C/C(=O)c3cccc(NC(=O)c4ccc5ccccc5n4)c3)cc1)C2 | < 25 | 72 | Stable | < 25 | 2130 |  |  |  |
| COCCOCCOCCOc1cc2c(cc1OC)CCN(CC(=O)c1cccc(NC(=O)c3ccc4ccccc4n3)c1)C2 | < 25 | 47 | Stable | < 25 | 1130 |  |  |  |
| COCCOCCOCCOc1cc2c(cc1OC)CCN(CC(=O)c1ccc(C)c(NC(=O)c3ccc4ccccc4n3)c1)C2 | < 25 | 86 | Stable | < 25 | 6650 | Non-Toxic |  |  |
| COCCOc1cc2c(cc1OC)CCN(CCOc1ccc(/C=C/C(=O)c3ccc(C)c(NC(=O)c4ccc5ccccc5n4)c3)cc1)C2 | < 25 | 97 | Stable | < 25 | 1550 |  |  |  |
| COc1ccc(/C=C/C(=O)c2ccccc2NC(=O)c2cccs2)cc1OC |  |  |  |  |  |  | 501 |  |
| COCCOc1cc2c(cc1OC)CCN(CC(=O)c1cccc(NC(=O)c3ccc4ccccc4n3)c1)C2 | < 25 | 55 | Stable | < 25 | 14400 |  |  |  |
| COc1cc2c(cc1OC)CN(CCOc1ccc(/C=C/C(=O)c3ccc(C)c(NC(=O)c4ccc5ccccc5n4)c3)cc1)CC2 | < 25 | 86 | Stable | < 25 | 880 | Dose-dependent effect |  |  |
| COc1cc2c(cc1OC)CN(CC(=O)c1ccc(C)c(NC(=O)c3ccc4ccccc4n3)c1)CC2 | < 25 | 77 | Stable | < 25 | 8760 |  |  |  |
| COc1cc2c(cc1OC)CN(CC(=O)c1cccc(NC(=O)c3ccc4ccccc4n3)c1)CC2 | < 25 | 77 | Stable | < 25 | 6730 |  |  |  |
| COc1cc(OC)c(C(=O)/C=C/c2ccc3nccnc3c2)cc1OC |  |  |  |  |  |  |  | 1400 |
